In ChEMBL document CHEMBL5032538, “Studies on the Importance of the 7α-, and 12α- hydroxyl groups of N-Aryl-3α,7α,12α-trihydroxy-5β-cholan-24-amides on their Antigermination Activity Against a Hypervirulent Strain of Clostridioides (Clostridium) difficile” (Bioorg Med Chem, 2021) one finds Ki, Activity and IC50 data, which are given here for 20 compounds.

Type in all cases: functional
For experiment [1], the target named is Clostridioides difficile. Description: Inhibition of Taurocholate-induced spore germination in Clostridioides difficile 630 in presence of glycine measured every minute for 90 mins.
For experiment [2], the system named is Clostridioides difficile. Description: Inhibition of Taurocholate-induced spore germination in Clostridioides difficile R20291 assessed as remaining germination activity at 125 uM in the presence of glycine measured every minute for 2 hrs relative to control. An outline of the steps:
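Spores purified on a HistoDenz gradient, heat-activated at 68°C for 30 min, washed, then diluted to OD580 1.0 in 100 mM sodium phosphate pH 6.0 with 5 mg/ml sodium bicarbonate. Compound at 125 μM final, in triplicate, with 6 mM taurocholate and 12 mM glycine. OD580 read every minute for 2 h and normalized to time zero. Percent germination given with standard deviation.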

For experiment [3], the system named is Clostridioides difficile. Kind of experiment: Inhibition of Taurocholate-induced spore germination in Clostridioides difficile R20291 in the presence of glycine measured every minute for 2 hrs. An outline of the steps:
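HistoDenz-purified spores were heat-activated at 68°C for 30 min and set to OD580 1.0 in 100 mM sodium phosphate pH 6.0 with 5 mg/ml bicarbonate. They were incubated with varied analog concentrations plus 6 mM taurocholate and 12 mM glycine. OD580 was read each minute for 2 h and normalized to t0. IC50 came from extent of germination plotted against log concentration.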

Experiment [4] concerns the target Clostridioides difficile. Kind of experiment: Inhibition of Taurocholate-induced spore germination in Clostridioides difficile UK1 at […] by spectrophotometric method.

As for `C[C@H](CCC(=O)Nc1cccc(S(=O)(=O)O)c1)[C@H]1CC[C@H]2[C@@H]3[C@H](O)C[C@@H]4C[C@H](O)CC[C@]4(C)[C@H]3C[C@H](O)[C@]12C`, the Ki at Clostridioides difficile [1] worked out at 50 µM.

For the compound `C[C@H](CCC(=O)Nc1ccccc1)[C@H]1CC[C@H]2[C@@H]3CC[C@@H]4C[C@H](O)CC[C@]4(C)[C@H]3C[C@H](O)[C@]12C`, in the experiment on Clostridioides difficile [2], the Activity came out at 3%. Further, in the experiment with Clostridioides difficile [3], the IC50 came out at 1.3 µM.

For the compound `C[C@H](CCC(=O)Nc1cccc(F)c1)[C@H]1CC[C@H]2[C@@H]3[C@@H](O)C[C@@H]4C[C@H](O)CC[C@]4(C)[C@H]3CC[C@]12C`, the Activity in the experiment on Clostridioides difficile [2] stood at 100%.

For `COc1ccccc1NC(=O)CC[C@@H](C)[C@H]1CC[C@H]2[C@@H]3[C@H](O)C[C@@H]4C[C@H](O)CC[C@]4(C)[C@H]3CC[C@]12C`, in the experiment with Clostridioides difficile [2], the Activity is on record as 31%. Moreover, in the experiment with Clostridioides difficile [3], the IC50 amounted to 6 µM.

With `Cc1ccc(F)cc1NC(=O)CC[C@@H](C)[C@H]1CC[C@H]2[C@@H]3CC[C@@H]4C[C@H](O)CC[C@]4(C)[C@H]3CC[C@]12C`, the Activity with Clostridioides difficile [2] is listed as 100%.

Take `C[C@H](CCC(=O)Nc1ccccc1)[C@H]1CC[C@H]2[C@@H]3[C@@H](O)C[C@@H]4C[C@H](O)CC[C@]4(C)[C@H]3CC[C@]12C`: the Activity with Clostridioides difficile [2] amounted to 57%.

In the case of `Cc1ccc(F)cc1NC(=O)CC[C@@H](C)[C@H]1CC[C@H]2[C@@H]3CC[C@@H]4C[C@H](O)CC[C@]4(C)[C@H]3C[C@H](O)[C@]12C`, in the experiment with Clostridioides difficile [2], the Activity was found to be 65%.

Consider `C[C@H](CCC(=O)Nc1ccccc1)[C@H]1CC[C@H]2[C@@H]3[C@H](O)C[C@@H]4C[C@H](O)CC[C@]4(C)[C@H]3CC[C@]12C`, for which the Activity with Clostridioides difficile [2] turned out to be 14%. Further, in the experiment on Clostridioides difficile [3], the IC50 was 4 µM.

For the compound `COc1ccccc1NC(=O)CC[C@@H](C)[C@H]1CC[C@H]2[C@@H]3[C@@H](O)C[C@@H]4C[C@H](O)CC[C@]4(C)[C@H]3CC[C@]12C`, the Activity in the experiment on Clostridioides difficile [2] stood at 100%.

`C[C@H](CCC(=O)Nc1cccc(F)c1)[C@H]1CC[C@H]2[C@@H]3CC[C@@H]4C[C@H](O)CC[C@]4(C)[C@H]3CC[C@]12C`: the Activity with Clostridioides difficile [2] was determined as 100%.

Take `C[C@H](CCC(=O)Nc1cccc(F)c1)[C@H]1CC[C@H]2[C@@H]3CC[C@@H]4C[C@H](O)CC[C@]4(C)[C@H]3C[C@H](O)[C@]12C`: the Activity in the experiment on Clostridioides difficile [2] is on record as 59%.

Consider `Cc1ccc(F)cc1NC(=O)CC[C@@H](C)[C@H]1CC[C@H]2[C@@H]3[C@H](O)C[C@@H]4C[C@H](O)CC[C@]4(C)[C@H]3CC[C@]12C`, for which, in the experiment with Clostridioides difficile [2], the Activity amounted to 66%.

On to `COc1ccccc1NC(=O)CC[C@@H](C)[C@H]1CC[C@H]2[C@@H]3CC[C@@H]4C[C@H](O)CC[C@]4(C)[C@H]3CC[C@]12C`, for which the Activity with Clostridioides difficile [2] was 100%.

As to `C[C@H](CCC(=O)Nc1ccccc1)[C@H]1CC[C@H]2[C@@H]3CC[C@@H]4C[C@H](O)CC[C@]4(C)[C@H]3CC[C@]12C`, in the experiment on Clostridioides difficile [2], the Activity is 100%.

`C[C@H](CCC(=O)Nc1cccc(F)c1)[C@H]1CC[C@H]2[C@@H]3[C@H](O)C[C@@H]4C[C@H](O)CC[C@]4(C)[C@H]3CC[C@]12C`: the Activity in the experiment with Clostridioides difficile [2] is given as 100%.

On to `COc1ccccc1NC(=O)CC[C@@H](C)[C@H]1CC[C@H]2[C@@H]3CC[C@@H]4C[C@H](O)CC[C@]4(C)[C@H]3C[C@H](O)[C@]12C`, for which the Activity in the experiment on Clostridioides difficile [2] turned out to be 0.4%. Also, the IC50 with Clostridioides difficile [3] was 2.4 µM.

Turning to `Cc1ccc(F)cc1NC(=O)CC[C@@H](C)[C@H]1CC[C@H]2[C@@H]3[C@@H](O)C[C@@H]4C[C@H](O)CC[C@]4(C)[C@H]3CC[C@]12C`, the Activity with Clostridioides difficile [2] turned out to be 100%.

`C[C@H](CCC(=O)O)[C@H]1CC[C@H]2[C@@H]3[C@H](O)C[C@@H]4C[C@H](O)CC[C@]4(C)[C@H]3CC[C@]12C` [CHENODIOL]: the Ki at Clostridioides difficile [4] was found to be 378 µM.

`C[C@H](CCC(=O)O)[C@H]1CC[C@H]2[C@@H]3CC[C@@H]4C[C@H](O)CC[C@]4(C)[C@H]3CC[C@]12C` [LITHOCHOLIC ACID] gave a Ki on Clostridioides difficile [4] of 104 µM.

`C[C@H](CCC(=O)O)[C@H]1CC[C@H]2[C@@H]3[C@@H](O)C[C@@H]4C[C@H](O)CC[C@]4(C)[C@H]3CC[C@]12C` [URSODIOL] showed an inhibitory constant (Ki) on Clostridioides difficile [4] of 213 µM.

Broadly, the Ki is the equilibrium dissociation constant of an inhibitor or competing ligand from its target. Usually IC50 stands for the concentration needed to halve the response being measured.
